The source made the active and inactive calls. The calls are words filed in the database; no cut-off is given here.

Data set [1] deals with Mus musculus. The experiment in a line: Anticonvulsant activity in ip dosed albino Carworth Farms No.1 mouse assessed as protection against maximal electroshock-induced seizure after 0.25 hrs. It counts as functional. Conditions: albino Carworth Farms No.1, ip. In a few lines: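 Mouse quantification at the time of peak effect, compound given i.p. in 0.5% methylcellulose. Groups of at least eight mice received varied doses until at least two points fell between 100 and 0% response. ED50 (MES, scMET) and TD50 (rotorod) with 95% CI by probit analysis (Finney). PI = TD50/ED50 MES.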

Data set [2] is described as follows: Neurotoxicity in ip dosed albino Carworth Farms No.1 mouse assessed as motor impairment after 0.25 hrs by rotarod test. It counts as toxicity, organism-based. Conditions: Carworth Farms No.1 (albino), in vivo. In a few lines:
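Mouse quantification at the time of peak effect, compound given i.p. in 0.5% methylcellulose. Groups of at least eight mice received varied doses until at least two points fell between 100 and 0% response. PI = TD50/ED50 MES.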

Data set [3] relates to Mus musculus. The data set can be described thus: Anticonvulsant activity in ip dosed albino Carworth Farms No.1 mouse assessed as protection against electric-current for 3 secs-induced seizure after 0.25 hrs by 6Hz minimal clonic seizure test. The class given is functional. The note with it: albino Carworth Farms No.1, ip.
For data set [4], the system named is Mus musculus. The experiment in a line: Anticonvulsant activity in ip dosed albino Carworth Farms No.1 mouse assessed as time needs to show peak effect for electric-current for 3 secs-induced seizure after 0.25 hrs by 6Hz minimal clonic seizure test. The class given is functional.
Data set [5] concerns Rattus norvegicus. The experiment in a line: Anticonvulsant activity in po dosed albino Sprague-Dawley rat assessed as protection against maximal electroshock-induced seizure after 0.25 hrs. It counts as functional. The gist of the method:
(§1)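 Rats dosed orally, compound in 0.5% methylcellulose. MES at 150 mA, 60 Hz, 0.2 s; scMET with pentylenetetrazole 70 mg/kg s.c. plus 30 min observation; rotorod for toxicity.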

Data set [6] is described as follows: Neurotoxicity in po dosed albino Sprague-Dawley rat assessed as motor impairment after 0.25 hrs by rotarod test. It counts as toxicity, organism-based. Conditions: in vivo. In a few lines: as §1
For data set [7], the system named is Rattus norvegicus. The data set can be described thus: Anticonvulsant activity in po dosed Sprague-Dawley rat assessed as time needs to show peak effect for protection against subcutaneous metrazol-induced seizure after 0.25 hrs. The class given is functional. In a few lines: as §1
The subject of data set [8] is Mus musculus. The data set can be described thus: Anticonvulsant activity in ip dosed albino Carworth Farms No.1 mouse assessed as time needs to show peak effect for protection against subcutaneous metrazol-induced seizure. It counts as functional.
Data set [9] deals with Mus musculus. The experiment in a line: Neurotoxicity in albino Carworth Farms No.1 mouse assessed as motor impairment at 30 mg/kg, ip after 0.5 hrs by rotarod test. The class given is toxicity, organism-based. Conditions: in vivo. Further details: dose 30 mg/kg, route intraperitoneal. In a few lines:
(§2)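 Rotorod neurotoxicity in mice at 6 r.p.m. Compound given i.p. (30, 100, 300 mg/kg) in 0.5% methylcellulose; tested at 30 min and 4 h. Impairment is inability to keep equilibrium on the rod for a given time; scored as impaired/tested.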

The test system of data set [10] is Mus musculus. The experiment in a line: Neurotoxicity in albino Carworth Farms No.1 mouse assessed as motor impairment at 100 mg/kg, ip after 0.5 hrs by rotarod test. It counts as toxicity, organism-based. Also on record: dose 100 mg/kg, route intraperitoneal. Conditions: in vivo. In a few lines:
as §2

Data set [11] relates to Mus musculus. The data set can be described thus: Neurotoxicity in albino Carworth Farms No.1 mouse assessed as motor impairment at 300 mg/kg, ip after 0.5 hrs by rotarod test. It counts as toxicity, organism-based. Also on record: dose 300 mg/kg, route intraperitoneal. The note with it: in vivo. In a few lines:
as §2

In data set [12] the test system is Mus musculus. The experiment in a line: Toxicity in albino Carworth Farms No.1 mouse assessed as death following tonic extension at 300 mg/kg, ip after 0.5 hrs by rotarod test. The note with it: in vivo. It counts as organism-based. Further details: dose 300 mg/kg, route intraperitoneal. The gist of the method:
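Mice (18–25 g) were given 30, 100 or 300 mg/kg i.p. in 0.5% (v/v) aqueous methylcellulose. Neurotoxicity was checked on a 6 r.p.m. rotorod 30 min and 4 h after dosing and scored as inability to keep equilibrium. Death following tonic extension and sedation were recorded as observations (number of animals/number tested).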

Data set [13] deals with Mus musculus. The data set can be described thus: Anticonvulsant activity in albino Carworth Farms No.1 mouse assessed as protection against subcutaneous metrazol-induced seizure at 30 mg/kg, ip after 0.5 hrs. Further details: dose 30 mg/kg. The class given is functional, organism-based. In a few lines: (§3)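 Mouse scMET test. Compound given i.p. (30, 100 or 300 mg/kg) in 0.5% methylcellulose. Pentylenetetrazole 85 mg/kg (CD97) given s.c. at 0.5 or 4 h, then mice observed for 30 min. Protection is absence of clonic spasms; scored as protected/tested.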

Data set [14] has as its system Mus musculus. The experiment in a line: Anticonvulsant activity in albino Carworth Farms No.1 mouse assessed as protection against subcutaneous metrazol-induced seizure at 30 mg/kg, ip after 4 hrs. The class given is functional, organism-based. Further details: dose 30 mg/kg. In a few lines:
as §3

For data set [15], the system named is Mus musculus. The experiment in a line: Anticonvulsant activity in albino Carworth Farms No.1 mouse assessed as protection against subcutaneous metrazol-induced seizure at 100 mg/kg, ip after 0.5 hrs. The class given is functional, organism-based. Further details: dose 100 mg/kg. In a few lines:
as §3

Data set [16] deals with Mus musculus. The data set can be described thus: Anticonvulsant activity in albino Carworth Farms No.1 mouse assessed as protection against subcutaneous metrazol-induced seizure at 100 mg/kg, ip after 4 hrs. Also on record: dose 100 mg/kg. The class given is functional, organism-based. The gist of the method: as §3
Data set [17] has as its system Mus musculus. The experiment in a line: Anticonvulsant activity in albino Carworth Farms No.1 mouse assessed as protection against subcutaneous metrazol-induced seizure at 300 mg/kg, ip after 0.5 hrs. It counts as functional, organism-based. Also on record: dose 300 mg/kg. The gist of the method:
as §3

In data set [18] the test system is Mus musculus. The experiment in a line: Anticonvulsant activity in albino Carworth Farms No.1 mouse assessed as protection against subcutaneous metrazol-induced seizure at 300 mg/kg, ip after 4 hrs. The class given is functional, organism-based. Also on record: dose 300 mg/kg. The gist of the method: as §3
Data set [19] has as its system Mus musculus. The data set can be described thus: Toxicity in albino Carworth Farms No.1 mouse subcutaneous metrazol-induced seizure model assessed as myoclonic jerk at 300 mg/kg, ip after 0.5 hrs. The class given is organism-based. Also on record: dose 300 mg/kg. Conditions: in vivo, sc.
Data set [20] relates to Mus musculus. The experiment in a line: Anticonvulsant activity in albino Carworth Farms No.1 mouse assessed as protection against maximal electroshock-induced seizure at 30 mg/kg, ip after 0.5 hrs. It counts as functional, organism-based. Also on record: dose 30 mg/kg. In a few lines:
(§4)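 Mouse MES test with compound given i.p. (30, 100 or 300 mg/kg) in 0.5% methylcellulose; tested at 0.5 and 4 h. Corneal stimulus of 50 mA at 60 Hz for 0.2 s, electrodes primed with 0.5% butacaine in 0.9% NaCl. Protection is abolition of hindlimb tonic extension; scored as protected/tested.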

The test system of data set [21] is Mus musculus. The experiment in a line: Anticonvulsant activity in albino Carworth Farms No.1 mouse assessed as protection against maximal electroshock-induced seizure at 30 mg/kg, ip after 4 hrs. It counts as functional, organism-based. Further details: dose 30 mg/kg. The gist of the method:
as §4

Data set [22] has as its system Mus musculus. The data set can be described thus: Anticonvulsant activity in albino Carworth Farms No.1 mouse assessed as protection against maximal electroshock-induced seizure at 100 mg/kg, ip after 0.5 hrs. It counts as functional, organism-based. Also on record: dose 100 mg/kg. In a few lines: as §4
Data set [23] concerns Mus musculus. The experiment in a line: Anticonvulsant activity in albino Carworth Farms No.1 mouse assessed as protection against maximal electroshock-induced seizure at 100 mg/kg, ip after 4 hrs. It counts as functional, organism-based. Further details: dose 100 mg/kg. In a few lines: as §4
Data set [24] concerns Mus musculus. The experiment in a line: Anticonvulsant activity in albino Carworth Farms No.1 mouse assessed as protection against maximal electroshock-induced seizure at 300 mg/kg, ip after 0.5 hrs. The class given is functional, organism-based. Also on record: dose 300 mg/kg. The gist of the method: as §4
Data set [25] deals with Mus musculus. The experiment in a line: Anticonvulsant activity in albino Carworth Farms No.1 mouse assessed as protection against maximal electroshock-induced seizure at 300 mg/kg, ip after 4 hrs. The class given is functional, organism-based. Also on record: dose 300 mg/kg. In a few lines:
as §4

Data set [26] has as its system Mus musculus. The data set can be described thus: Neurotoxicity in albino Carworth Farms No.1 mouse assessed as motor impairment at 30 mg/kg, ip after 4 hrs by rotarod test. The class given is toxicity, organism-based. Further details: dose 30 mg/kg, route intraperitoneal. Conditions: in vivo. In a few lines:
as §2

Data set [27] deals with Mus musculus. The experiment in a line: Neurotoxicity in albino Carworth Farms No.1 mouse assessed as motor impairment at 300 mg/kg, ip after 4 hrs by rotarod test. The class given is toxicity, organism-based. Further details: dose 300 mg/kg, route intraperitoneal. Conditions: in vivo. In a few lines:
as §2

Consider `CCC1(C)CC(=O)NC1=O` (configuration not stated) [ETHOSUXIMIDE], for which the ED50 with Mus musculus [1] was greater than 500 mg/kg; in the data set on Mus musculus [3], 167 mg/kg; in the data set on Rattus norvegicus [5] it was greater than 500 mg/kg. For the same compound, the TD50 at 0.25 h in data set [2] was 341 mg/kg; in [6], greater than 500 mg/kg. For the same compound, the Time with Mus musculus [4], with Rattus norvegicus [7] and in the data set with Mus musculus [8] was 0.25 h in each case.

`Cl.O=C1CN2CCC[C@H]2C(=O)N1CCc1ccccc1`: the Activity entry in the data set on Mus musculus [9] is reported as “Non-toxic”; in the data set with Mus musculus [10], “Non-toxic”; in the data set on Mus musculus [11], “Toxic”; in the data set on Mus musculus [12] it was “Toxic”; in the data set on Mus musculus [19], “Toxic”; in the data set on Mus musculus [26], “Non-toxic”. Also, the Activity result in the data set with Mus musculus [27] was “Non-toxic”. The outcome with Mus musculus [13], with Mus musculus [14], in the data set with Mus musculus [15], in the data set with Mus musculus [16], in the data set on Mus musculus [18] and in the data set on Mus musculus [20] was inactive. Moreover, the result in the data set on Mus musculus [21], in the data set with Mus musculus [22] and in the data set on Mus musculus [23] was inactive. The result in the data set on Mus musculus [17], in the data set with Mus musculus [24] and in the data set with Mus musculus [25] was Active.

The record behind these values is ChEMBL document CHEMBL1909525, “Synthesis and anticonvulsant activity of novel 2,6-diketopiperazine derivatives. Part 1: perhydropyrrole[1,2-a]pyrazines” (Eur J Med Chem, 2011).
